Source: ChEMBL document CHEMBL4190402, “Development of a Novel Human Parathyroid Hormone Receptor 1 (hPTHR1) Agonist (CH5447240), a Potent and Orally Available Small Molecule for Treatment of Hypoparathyroidism” (J Med Chem, 2018)
Converted amounts (≈) assume the structure as drawn. Blank lines part the entries; values can stand above or below the compound they belong to. The source made the active and inactive calls. The rule behind the calls is not given here.

Columns and labels:
[1] = biological target: T1, Parathyroid hormone/parathyroid hormone-related peptide receptor (Homo sapiens, UniProt Q03431); assay: Displacement of 125I-PTH (1 to 15 residues) from human PTHR1 expressed in African green monkey COS7 cell membranes at 300 uM after 90 mins by gamma counting analysis
T1 sequence (Q03431 whole entry): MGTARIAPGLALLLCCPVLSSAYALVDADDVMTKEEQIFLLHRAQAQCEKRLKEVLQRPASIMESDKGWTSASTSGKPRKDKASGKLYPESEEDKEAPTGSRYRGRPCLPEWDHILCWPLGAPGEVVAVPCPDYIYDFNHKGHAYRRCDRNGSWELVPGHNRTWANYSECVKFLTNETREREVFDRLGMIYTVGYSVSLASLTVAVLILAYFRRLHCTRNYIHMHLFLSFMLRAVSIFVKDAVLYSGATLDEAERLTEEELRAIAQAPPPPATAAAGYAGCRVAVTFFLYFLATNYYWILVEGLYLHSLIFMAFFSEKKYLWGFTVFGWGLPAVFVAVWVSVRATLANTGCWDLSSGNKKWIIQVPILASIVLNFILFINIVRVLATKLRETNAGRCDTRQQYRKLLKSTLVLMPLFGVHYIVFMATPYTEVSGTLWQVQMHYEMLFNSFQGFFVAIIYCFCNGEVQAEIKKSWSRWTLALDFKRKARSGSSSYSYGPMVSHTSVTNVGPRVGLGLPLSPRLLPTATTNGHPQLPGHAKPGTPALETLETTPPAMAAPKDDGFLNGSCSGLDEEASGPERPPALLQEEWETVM

[2] = biological target: T2, Parathyroid hormone/parathyroid hormone-related peptide receptor (Homo sapiens) (UniProt Q03431); assay: (§1) Agonist activity at human PTHR1 expressed in HKRKB7 cells assessed as accumulation of intracellular cAMP after 20 mins by enzyme immunoassay; type: functional, cell-based
T2 sequence (whole entry): T1 sequence (Q03431 whole entry)
Procedure, shortened: (§2)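 HKRK-B7 cells (LLC-PK1 stably expressing hPTHR1), 1.0 x 10^3 per well, seeded overnight, then exposed to serially diluted compound in McCoy's 5A with 2 mg/ml BSA, 1 mmol/l IBMX and 2 mmol/l HEPES for 20 min at 37°C. Cells washed, frozen, lysed in 50 mmol/l HCl, cAMP read by EIA.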

[3] = biological target: T1, Parathyroid hormone/parathyroid hormone-related peptide receptor; assay: as §1; type: functional, cell-based; procedure, shortened: as §2
[4] = biological target: T2, Parathyroid hormone/parathyroid hormone-related peptide receptor (Homo sapiens); assay: Displacement of 125I-PTH (1 to 15 residues) from human PTHR1 expressed in African green monkey COS7 cell membranes after 90 mins by gamma counting analysis
Procedure, shortened: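 Competition binding on membranes from COS-7 cells expressing human PTHR1. Incubated 90 min at room temperature, vacuum-filtered and washed, filter radioactivity gamma-counted. Nonspecific binding defined with excess (1x10^4 M as printed) unlabeled PTH(1-34).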

[5] = Solubility of the compound in FaSSIF at 1 mM by HPLC-UV analysis; type: physicochemical; settings: FaSSIF
Procedure, shortened: (§3)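 A 1 mM DMSO stock (50 µL) was freeze-dried, then the residue taken up in 50 mM PBS pH 6.5 or FaSSIF pH 6.5. Sonicated 10 min, shaken 2 h, centrifuged, filtered. Filtrate concentration determined by HPLC-UV against each compound's calibration curve.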

[6] = Solubility of the compound in PBS at pH 6.5 at 1 mM by HPLC-UV analysis; type: physicochemical; settings: PBS, pH 6.5; procedure, shortened: as §3
[7] = Intrinsic clearance in human liver microsomes assessed per mg protein at 1 uM after 30 mins in presence of NADPH by LC-MS/MS analysis; type: ADME, microsome; settings: read-out: CLH
[8] = Intrinsic clearance in human liver microsomes assessed per mg protein at 1 uM after 30 mins in absence of NADPH by LC-MS/MS analysis; type: ADME, microsome; settings: microsomes, 0.5 h, 1 µM
[9] = Half life in Crl:CD/SD IGS, CRJ rat at 3 mg/kg, iv by LC-MS/MS analysis; type: ADME, organism-based; settings: in vivo
Procedure, shortened: (§4)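 Female 5-week-old rats, two per dose group, given 3 mg/kg orally or intravenously. Oral blood samples at 15 and 30 min, 1, 2, 4 and 6 h; intravenous sample at 3 min. Plasma drug measured by LC-MS/MS (detection limit 0.3 ng/ml). Parameters derived by noncompartmental analysis; mean of n=2.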

[10] = Half life in Crl:CD/SD IGS, CRJ rat at 3 mg/kg, po by LC-MS/MS analysis; type: ADME, organism-based; settings: in vivo; procedure, shortened: as §4
[11] = Tmax in Crl:CD/SD IGS, CRJ rat at 3 mg/kg, po by LC-MS/MS analysis; type: ADME, organism-based; settings: in vivo; procedure, shortened: as §4
[12] = Cmax in Crl:CD/SD IGS, CRJ rat at 3 mg/kg, po by LC-MS/MS analysis; type: ADME, organism-based; set-up: dose 3 mg/kg, route oral; settings: in vivo; procedure, shortened: as §4
[13] = AUC (infinity) in Crl:CD/SD IGS, CRJ rat at 3 mg/kg, iv by LC-MS/MS analysis; type: ADME, organism-based; set-up: dose 3 mg/kg, route intravenous, time infinity; settings: in vivo; procedure, shortened: as §4
[14] = AUC (infinity) in Crl:CD/SD IGS, CRJ rat at 3 mg/kg, po by LC-MS/MS analysis; type: ADME, organism-based; set-up: dose 3 mg/kg, time infinity, route oral; settings: in vivo; procedure, shortened: as §4
[15] = Clearance in Crl:CD/SD IGS, CRJ rat at 3 mg/kg, iv by LC-MS/MS analysis; type: ADME, organism-based; settings: in vivo; procedure, shortened: as §4
[16] = Clearance in Crl:CD/SD IGS, CRJ rat at 3 mg/kg, po by LC-MS/MS analysis; type: ADME, organism-based; settings: in vivo; procedure, shortened: as §4
[17] = Volume of distribution at steady state in Crl:CD/SD IGS, CRJ rat at 3 mg/kg, iv by LC-MS/MS analysis; type: ADME, organism-based; settings: in vivo, read-out: Vdss; procedure, shortened: as §4
[18] = Oral bioavailability in Crl:CD/SD IGS, CRJ rat at 3 mg/kg by LC-MS/MS analysis; type: ADME, organism-based; settings: in vivo; procedure, shortened: as §4
[19] = biological target: hERG (KCNH2) (Homo sapiens, UniProt Q12809); assay: Inhibition of human ERG at a holding potential of -80 mV at 10 uM by automated patch clamp electrophysiology method
Sequence of hERG (KCNH2) (Q12809 whole entry, the tested form may be a part): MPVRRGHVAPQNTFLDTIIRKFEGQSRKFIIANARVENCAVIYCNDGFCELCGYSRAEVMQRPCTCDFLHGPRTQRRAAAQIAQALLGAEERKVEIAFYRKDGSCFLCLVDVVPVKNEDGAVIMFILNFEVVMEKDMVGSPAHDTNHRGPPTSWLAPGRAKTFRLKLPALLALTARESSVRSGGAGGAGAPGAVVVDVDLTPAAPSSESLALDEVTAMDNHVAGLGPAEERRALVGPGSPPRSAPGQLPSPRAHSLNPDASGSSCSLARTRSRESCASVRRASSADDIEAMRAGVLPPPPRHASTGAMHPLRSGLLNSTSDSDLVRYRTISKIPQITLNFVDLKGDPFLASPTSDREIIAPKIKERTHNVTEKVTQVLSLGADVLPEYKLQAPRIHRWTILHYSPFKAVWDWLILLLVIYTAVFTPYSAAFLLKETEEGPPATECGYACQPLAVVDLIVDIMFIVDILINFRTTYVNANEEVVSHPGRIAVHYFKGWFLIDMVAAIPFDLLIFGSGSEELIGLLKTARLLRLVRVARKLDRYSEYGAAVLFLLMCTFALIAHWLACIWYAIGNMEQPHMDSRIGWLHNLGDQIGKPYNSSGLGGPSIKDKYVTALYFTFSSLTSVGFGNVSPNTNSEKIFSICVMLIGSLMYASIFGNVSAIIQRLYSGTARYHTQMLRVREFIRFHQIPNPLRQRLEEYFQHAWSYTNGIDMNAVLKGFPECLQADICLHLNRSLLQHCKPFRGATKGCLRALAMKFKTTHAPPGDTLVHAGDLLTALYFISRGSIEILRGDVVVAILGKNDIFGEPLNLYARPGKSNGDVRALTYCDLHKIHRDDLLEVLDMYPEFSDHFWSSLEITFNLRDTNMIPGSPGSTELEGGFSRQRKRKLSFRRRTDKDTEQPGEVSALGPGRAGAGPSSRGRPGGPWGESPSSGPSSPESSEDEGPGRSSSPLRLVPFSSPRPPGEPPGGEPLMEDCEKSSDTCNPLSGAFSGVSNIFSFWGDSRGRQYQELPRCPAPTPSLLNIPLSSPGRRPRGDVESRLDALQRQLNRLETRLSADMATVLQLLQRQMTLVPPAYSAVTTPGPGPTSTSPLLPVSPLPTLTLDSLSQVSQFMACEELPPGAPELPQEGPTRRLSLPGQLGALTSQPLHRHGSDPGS

[20] = biological target: T2, Parathyroid hormone/parathyroid hormone-related peptide receptor (Homo sapiens); assay: Ratio of IC50 for displacement of 125I-PTH (1 to 15 residues) from human PTHR1 expressed in African green monkey COS7 cell membranes to EC50 for agonist activity at human PTHR1 expressed in HKRKB7 cells assessed as accumulation of intracellular cAMP; type: functional
[21] = test system: LLC-PK1; assay: Induction of cAMP production in porcine LLC-PK1 cells after 20 mins by enzyme immunoassay; type: functional, cell-based; settings: Sus scrofa
Procedure, shortened: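 Counter-screen on parent LLC-PK1 cells lacking hPTHR1. Conditions match the HKRK-B7 assay: 20 min at 37°C in IBMX-containing assay medium, then cAMP read by EIA.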

[22] = test system: Rattus norvegicus; assay: In vivo agonist activity at PTHR1 in po dosed Crl:CD(SD) rat TPTX model assessed as increase in serum calcium levels administered as single dose measured after 24 hrs by o-cresolphthalein complexone method; type: functional, organism-based
Procedure, shortened: (§5)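 Female 6-week-old Crl:CD(SD) rats after surgical TPTX; those with serum Ca <8.0 mg/dl at day 5 were used, and dosing began day 6. Single oral dose of 6, 19 or 60 mg/kg, or vehicle (10% DMSO/10% Kolliphor EL in 10% HPCD/0.752% glycine buffer), n=5 per group. Jugular blood taken under isoflurane before dosing and at 0.5, 1, 2, 4, 6, 10 and 24 h. Serum Ca measured by o-CPC, Pi by xanthine oxidase.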

[23] = test system: Rattus norvegicus; assay: In vivo agonist activity at PTHR1 in po dosed Crl:CD(SD) rat TPTX model assessed as decrease in serum phosphorus levels administered as single dose measured after 24 hrs by xanthine oxidase method; type: functional, organism-based; procedure, shortened: as §5
[24] = test system: Rattus norvegicus; assay: Tmax in Sprague-Dawley rat at 5 ug/kg, sc; type: ADME, organism-based; settings: in vivo, 0.005 mg/kg
[25] = Half life in Sprague-Dawley rat at 5 ug/kg, sc; type: ADME, organism-based; settings: in vivo, 0.005 mg/kg

IC50 [1]: 93.7 µM
EC20 [2]: 3 µM
EC50 [3]: 12 µM
inhibition [4]: 75%
solubility at 1000 µM [5]: 250 µg/mL (≈ 483 µM)
solubility at 1000 µM [6]: 99 µg/mL (≈ 191 µM)
microsomal CLint at 1 µM [7]: 45 µL/min/mg
CLint [8]: 0.14 µL/min/mg
half-life [9]: 1.1 h
half-life [10]: 1 h
Tmax [11]: 1 h
Cmax [12]: 1360 ng/mL
AUC(0-inf) [13]: 4820 ng·h/mL
AUC(0-inf) [14]: 2650 ng·h/mL
clearance [15]: 10.4 mL/min/kg
CL/F [16]: 19 mL/min/kg
Vd [17]: 0.395 L/kg
bioavailability [18]: 55%
Ratio IC50/EC50 [20]: 8
Compound: Cc1cc(N(C)C(N)=O)cc(C)c1CCS(=O)(=O)N1CCC2(CC1)N=C([C@H]1CC[C@H](C)CC1)NC2=O
inhibition at 10 µM [19]: 10%
Activity [21]: inactive
Activity [22]: Dose-dependent effect
Activity [23]: Dose-dependent effect

Tmax [24]: 0.25 h
half-life [25]: 0.5 h
Compound: CC[C@H](C)[C@H](NC(=O)[C@H](CCC(=O)O)NC(=O)[C@H](CO)NC(=O)[C@@H](NC(=O)[C@@H](N)CO)C(C)C)C(=O)N[C@@H](CCC(N)=O)C(=O)N[C@@H](CC(C)C)C(=O)N[C@@H](CCSC)C(=O)N[C@@H](Cc1cnc[nH]1)C(=O)N[C@@H](CC(N)=O)C(=O)N[C@@H](CC(C)C)C(=O)NCC(=O)N[C@@H](CCCCN)C(=O)N[C@@H](Cc1cnc[nH]1)C(=O)N[C@@H](CC(C)C)C(=O)N[C@@H](CC(N)=O)C(=O)N[C@@H](CO)C(=O)N[C@@H](CCSC)C(=O)N[C@@H](CCC(=O)O)C(=O)N[C@@H](CCCN=C(N)N)C(=O)N[C@H](C(=O)N[C@@H](CCC(=O)O)C(=O)N[C@@H](Cc1c[nH]c2ccccc12)C(=O)N[C@@H](CC(C)C)C(=O)N[C@@H](CCCN=C(N)N)C(=O)N[C@@H](CCCCN)C(=O)N[C@@H](CCCCN)C(=O)N[C@@H](CC(C)C)C(=O)N[C@@H](CCC(N)=O)C(=O)N[C@@H](CC(=O)O)C(=O)N[C@H](C(=O)N[C@@H](Cc1cnc[nH]1)C(=O)N[C@@H](CC(N)=O)C(=O)N[C@@H](Cc1ccccc1)C(=O)O)C(C)C)C(C)C [TERIPARATIDE]
